Measurements taken from ChEMBL document CHEMBL4689842, “EUbOPEN Chemogenomics Library wave 1” (2021).

Test system: Fibroblast
Assay: Multiplex assay against human fibroblast
Assay type: toxicity, cell-based
Method in brief: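 With compound added, live cells were imaged on a CQ1 microscope at 37°C and 5% CO2; staining with Hoechst33342, BioTracker Green Microtubule Cytoskeleton Dye, MitoTracker Red and Annexin V Alexa Fluor 680 had been done at seeding. The CellPathfinder machine-learning gating scheme split cells into Hoechst high-intensity objects or normal cells, normal cells into healthy, pyknosed or fragmented nuclei, and pyknosed cells into mitotic or apoptotic. The tubulin, mitochondrial-mass and membrane-permeability phenotypes are per cents of healthy-nucleus cells.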

[1] = 12 h, 1 µM, compound concentration 1 uM, replicate 1
[2] = 12 h, 1 µM, compound concentration 1 uM, replicate 2
[3] = 12 h, 10 µM, compound concentration 10 uM, replicate 1
[4] = 12 h, 10 µM, compound concentration 10 uM, replicate 2
[5] = 24 h, 1 µM, compound concentration 1 uM, replicate 1
[6] = 24 h, 1 µM, compound concentration 1 uM, replicate 2
[7] = 24 h, 10 µM, compound concentration 10 uM, replicate 1
[8] = 24 h, 10 µM, compound concentration 10 uM, replicate 2
[9] = 48 h, 1 µM, compound concentration 1 uM, replicate 1
[10] = 48 h, 1 µM, compound concentration 1 uM, replicate 2
[11] = 48 h, 10 µM, compound concentration 10 uM, replicate 1
[12] = 48 h, 10 µM, compound concentration 10 uM, replicate 2

Structure (SMILES): Cc1ccc2c(c1)c1c(n2CCc2ccc(C)nc2)CCN(C)C1 [LATREPIRDINE]
- Population Apoptotic (%) [1]: 60%
- Population Fragmented Nuclei (%) [1]: 26%
- Population Healthy Nuclei (%) [1]: 55%
- Population Hoechst High Intensity Objects (%) [1]: 15%
- Population Membrane Permeable-Phenotype (%) [1]: 18%
- Population Mitochondria Different-Phenotype (%) [1]: 18%
- Population Mitotic Cells (%) [1]: 40%
- Population Normal (%) [1]: 84%
- Population Pyknosed Nuclei (%) [1]: 18%
- Population Tubulin-Different-Phenotype (%) [1]: 59%
- Total Cell Count [1]: 127
- Population Apoptotic (%) [2]: 100%
- Population Fragmented Nuclei (%) [2]: 27%
- Population Healthy Nuclei (%) [2]: 67%
- Population Hoechst High Intensity Objects (%) [2]: 16%
- Population Membrane Permeable-Phenotype (%) [2]: 5%
- Population Mitochondria Different-Phenotype (%) [2]: 27%
- Population Mitotic Cells (%) [2]: 0%
- Population Normal (%) [2]: 83%
- Population Pyknosed Nuclei (%) [2]: 4%
- Population Tubulin-Different-Phenotype (%) [2]: 27%
- Total Cell Count [2]: 61
- Population Apoptotic (%) [3]: 55%
- Population Fragmented Nuclei (%) [3]: 29%
- Population Healthy Nuclei (%) [3]: 47%
- Population Hoechst High Intensity Objects (%) [3]: 15%
- Population Membrane Permeable-Phenotype (%) [3]: 3%
- Population Mitochondria Different-Phenotype (%) [3]: 30%
- Population Mitotic Cells (%) [3]: 44%
- Population Normal (%) [3]: 84%
- Population Pyknosed Nuclei (%) [3]: 23%
- Population Tubulin-Different-Phenotype (%) [3]: 88%
- Total Cell Count [3]: 148
- Population Apoptotic (%) [4]: 88%
- Population Fragmented Nuclei (%) [4]: 7%
- Population Healthy Nuclei (%) [4]: 65%
- Population Hoechst High Intensity Objects (%) [4]: 8%
- Population Membrane Permeable-Phenotype (%) [4]: 42%
- Population Mitochondria Different-Phenotype (%) [4]: 100%
- Population Mitotic Cells (%) [4]: 11%
- Population Normal (%) [4]: 91%
- Population Pyknosed Nuclei (%) [4]: 26%
- Population Tubulin-Different-Phenotype (%) [4]: 100%
- Total Cell Count [4]: 103
- Population Apoptotic (%) [5]: 60%
- Population Fragmented Nuclei (%) [5]: 27%
- Population Healthy Nuclei (%) [5]: 59%
- Population Hoechst High Intensity Objects (%) [5]: 16%
- Population Membrane Permeable-Phenotype (%) [5]: 22%
- Population Mitochondria Different-Phenotype (%) [5]: 14%
- Population Mitotic Cells (%) [5]: 40%
- Population Normal (%) [5]: 83%
- Population Pyknosed Nuclei (%) [5]: 12%
- Population Tubulin-Different-Phenotype (%) [5]: 61%
- Total Cell Count [5]: 140
- Population Apoptotic (%) [6]: 55%
- Population Fragmented Nuclei (%) [6]: 23%
- Population Healthy Nuclei (%) [6]: 67%
- Population Hoechst High Intensity Objects (%) [6]: 13%
- Population Membrane Permeable-Phenotype (%) [6]: 10%
- Population Mitochondria Different-Phenotype (%) [6]: 27%
- Population Mitotic Cells (%) [6]: 44%
- Population Normal (%) [6]: 86%
- Population Pyknosed Nuclei (%) [6]: 8%
- Population Tubulin-Different-Phenotype (%) [6]: 14%
- Total Cell Count [6]: 74
- Population Apoptotic (%) [7]: 55%
- Population Fragmented Nuclei (%) [7]: 33%
- Population Healthy Nuclei (%) [7]: 51%
- Population Hoechst High Intensity Objects (%) [7]: 28%
- Population Membrane Permeable-Phenotype (%) [7]: 10%
- Population Mitochondria Different-Phenotype (%) [7]: 37%
- Population Mitotic Cells (%) [7]: 45%
- Population Normal (%) [7]: 71%
- Population Pyknosed Nuclei (%) [7]: 14%
- Population Tubulin-Different-Phenotype (%) [7]: 82%
- Total Cell Count [7]: 189
- Population Apoptotic (%) [8]: 76%
- Population Fragmented Nuclei (%) [8]: 4%
- Population Healthy Nuclei (%) [8]: 56%
- Population Hoechst High Intensity Objects (%) [8]: 4%
- Population Membrane Permeable-Phenotype (%) [8]: 56%
- Population Mitochondria Different-Phenotype (%) [8]: 100%
- Population Mitotic Cells (%) [8]: 24%
- Population Normal (%) [8]: 95%
- Population Pyknosed Nuclei (%) [8]: 38%
- Population Tubulin-Different-Phenotype (%) [8]: 100%
- Total Cell Count [8]: 119
- Population Apoptotic (%) [9]: 88%
- Population Fragmented Nuclei (%) [9]: 36%
- Population Healthy Nuclei (%) [9]: 55%
- Population Hoechst High Intensity Objects (%) [9]: 23%
- Population Membrane Permeable-Phenotype (%) [9]: 13%
- Population Mitotic Cells (%) [9]: 11%
- Population Normal (%) [9]: 76%
- Population Pyknosed Nuclei (%) [9]: 8%
- Population Tubulin-Different-Phenotype (%) [9]: 42%
- Total Cell Count [9]: 140
- Population Apoptotic (%) [10]: 100%
- Population Fragmented Nuclei (%) [10]: 53%
- Population Healthy Nuclei (%) [10]: 43%
- Population Hoechst High Intensity Objects (%) [10]: 44%
- Population Membrane Permeable-Phenotype (%) [10]: 22%
- Population Mitochondria Different-Phenotype (%) [10]: 6%
- Population Mitotic Cells (%) [10]: 0%
- Population Normal (%) [10]: 55%
- Population Pyknosed Nuclei (%) [10]: 3%
- Population Tubulin-Different-Phenotype (%) [10]: 56%
- Total Cell Count [10]: 206
- Population Fragmented Nuclei (%) [11]: 40%
- Population Healthy Nuclei (%) [11]: 56%
- Population Hoechst High Intensity Objects (%) [11]: 31%
- Population Membrane Permeable-Phenotype (%) [11]: 7%
- Population Mitochondria Different-Phenotype (%) [11]: 21%
- Population Normal (%) [11]: 68%
- Population Pyknosed Nuclei (%) [11]: 3%
- Population Tubulin-Different-Phenotype (%) [11]: 80%
- Total Cell Count [11]: 208
- Population Apoptotic (%) [12]: 100%
- Population Fragmented Nuclei (%) [12]: 34%
- Population Healthy Nuclei (%) [12]: 64%
- Population Hoechst High Intensity Objects (%) [12]: 25%
- Population Membrane Permeable-Phenotype (%) [12]: 14%
- Population Mitochondria Different-Phenotype (%) [12]: 9%
- Population Mitotic Cells (%) [12]: 0%
- Population Normal (%) [12]: 74%
- Population Pyknosed Nuclei (%) [12]: 2%
- Population Tubulin-Different-Phenotype (%) [12]: 79%
- Total Cell Count [12]: 134
